Compounds with a hit are over-represented: about 1.8% of the library has one in this group of screens.
C2C12 statin = suppressors of statin myotoxicity in C2C12 myotubes, primary screen, cell-based, single point, plate reader; rescue of ATP level, % at 7.49 µM; hit rate 0.78% among 330,000; C2C12 myotubes + simvastatin, ATP luminescence, 48 h; scaled: DMSO 0, geranylgeraniol control 100; AID 602340, 2012;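 active = mean ATP rescue above about 67%, or every replicate alone reaching that limit, limit read from the data, passing the limit was not always enough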;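 also: myotubes were challenged with 10 µM simvastatin during compound exposure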
Cneo AK release = Cryptococcus neoformans cell lysis inducers, primary screen, AK release luminescence, single concentration; C. neoformans lysis, adenylate kinase release luminescence, 4 h; normalised: neutral wells 0, clomiphene wells 100; lysis activity, % at 15 µM; hit rate 0.2% among 360,000; AID 651654, 2012;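 active = mean lysis activity across replicates of at least 80%, whatever share of replicates individually reach that level; inactive = mean lysis activity below 80%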
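Material: C. neoformans cells; Schedule: 4 h static compound exposure, 37 °C, read 1 h post-reagent; Measured by: adenylate kinase release luminescence; Read-out: signal increase indicating cell lysis; Controls: Clomiphene as positive lysis control.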
Efflux pump inh = inhibitors of Candida efflux pumps in yeast, primary screen, S. cerevisiae, Nile Red, multiplex | S. cerevisiae Candida pump triplex | inhibition, % at 10 µM | hit rate 0.44% among 330,000;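 active = plate passing quality check with inhibition over a set limit, or well fluorescence over plate mean plus 4 SD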;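 also: Nile Red retained in pooled yeast measured as flow cytometry median fluorescence; 0% = buffer negative control and 100% = Enniatin B positive control; higher means more Nile Red kept so more efflux inhibition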
Mot1-301 SUMO = yeast Mot1-301 growth rescue at high temperature, primary screen, SUMOylation pathway inhibitor project, S. cerevisiae, ATP luminescence, 38.5C | AID 2716, 2010 | S. cerevisiae Mot1-301 growth rescue; percent above DMSO median, 100 means doubled | growth rescue, % at 18.8 µM | hit rate 1% among 320,000;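 active = every valid replicate shows activation above 250% relative to neutral control wells; inactive = the rest, any valid replicate at or below 250%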;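 also: OY570 slx delta 5 strain wells were the positive control but not used for scaling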
Mot1 SUMO dose = growth restoration of Mot1-301 yeast on galactose, dose response, SUMO pathway inhibitor project, whole organism, S. cerevisiae, ATP luminescence, cherry-picked samples. shares compounds with Mot1-301 SUMO. S. cerevisiae Mot1-301 galactose growth, 24 h; -100 = growth of slx-deleted rescue strain. growth activity, percent, % at 42 µM. 2,300 tested, under 10 active. AID 493004, 2010;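 active = Signal drops as the depositor expects, and the fitted half-maximal dose is no more than ten times the top valid tested dose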;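 also: more negative values mean stronger growth rescue toward the control strain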
Active calls of the source: *; x = not tested or not shown; + = active, no number; ! = a repeat was not active; [ ] = remark or other dose.

SMILES	C2C12 statin	Cneo AK release	Efflux pump inh	Mot1-301 SUMO	Mot1 SUMO dose
O=C(C[C@@H]1C=C[C@H](NC(=O)c2ccncc2)[C@@H](CO)O1)NCCc1ccncc1	4	-2	x	x	x
COc1ccc(S(=O)(=O)N(C)C[C@@H]2Oc3c(NC(=O)NC4CCCCC4)cccc3C(=O)N([C@H](C)CO)C[C@@H]2C)cc1	-17	-2	x	x	x
Brc1ccc(-c2cn3cccnc3n2)cc1	x	-1	0	662*	-1
O=c1nccc(N/N=C/c2ccccc2O)[nH]1	x	x	0	-17	x
COc1ccc(C(C(=O)NC2CCCCC2)N(C(=O)c2ccco2)c2ccccc2C(C)=O)cc1OC (centres undefined)	22	-1	0	230	x
CCS(=O)c1ccccc1C(=O)O (centres undefined)	4	-3	0	392*	0
COc1ccc(CNCCS(=O)(=O)NC2CCCC2)cc1	1	-1	0	x	x
CCOc1ccc(N2CC(C(=O)OC)CC2=O)cc1 (centres undefined)	-9	1	0	385*	-1
COc1ccc2c(c1)c(CC(=O)OCC(=O)O)c(C)n2C(=O)c1ccc(Cl)cc1	2	-2	0	x	x
O=C(CN(CC1CCCO1)C(=O)CNS(=O)(=O)c1ccc(F)cc1)NCc1ccccc1 (centres undefined)	-2	-1	0	886*	0
COC(=O)C1=C(C)N=C2SC(C)C(=O)N2C1c1ccc(C(=O)OC)cc1 (centres undefined)	-1	-6	0	-2	x
CCC(=O)N(C)C[C@H]1Oc2cc(C#Cc3ccccn3)ccc2S(=O)(=O)N([C@H](C)CO)C[C@@H]1C	-7	0	x	x	x
O=C(NCCCn1ccnc1)Nc1cccc2ccccc12	-3	0	0	762*	0
Fc1cccc(F)c1-c1nc(-c2ccncc2)no1	1	0	0	952*	0
Fc1ccc(-c2n[nH]c(=S)n2CC2CCCO2)cc1 (centres undefined)	x	-1	0	393*	0
COc1ccc(N2CCN(C3CCCN(Cc4cccc(OC)c4)C3)CC2)cc1 (centres undefined)	6	-2	0	667*	0
COc1ccc(CN2C(=O)C(=O)N(CC(N)=O)C2=O)cc1	x	x	0	719*	0
CCn1cc(C(=O)NCC2CCCO2)c(=O)c2cc(S(=O)(=O)N3CCC(C)CC3)ccc21 (centres undefined)	x	x	0	-5	x
CCCCn1c(N)c(N(CC(C)C)C(=O)c2ccc(Cl)c(S(=O)(=O)N3CCCC3)c2)c(=O)[nH]c1=O	-10	x	0	-24	x
COc1ccc(NC(=O)c2cc(C)no2)cc1Cl	-45	-3	0	432*	0
O=C(O)CN(c1ccccn1)S(=O)(=O)c1ccc(Cl)cc1	-20	-1	0	589*	0
C#CCn1c(=NC(=O)CN2C(=O)CCC2=O)sc2cccc(OC)c21	-4	x	0	+	1
O=C(CSc1nc2ncccc2[nH]1)NC1CCCCC1	-7	-3	0	929*	0
COc1ccccc1C(=O)OCC(=O)NC(=O)NCc1ccccc1	x	x	0	891*	1
CCCNC(=O)[C@H]1[C@H](CO)[C@H]2Cn3c(ccc(/C=C/c4ccccc4)c3=O)[C@@H]1N2C(=O)c1ccncc1	-14	-1	x	x	x
SMILES	C2C12 statin	Cneo AK release	Efflux pump inh	Mot1-301 SUMO	Mot1 SUMO dose
O=C(Nc1cc(Cl)ccc1Oc1ccccc1)C1=COCCO1	x	x	0	12	x
O=C(Oc1ccccc1N1C(=O)C2CC=CCC2C1=O)c1ccc(Br)cc1 (centres undefined)	x	x	0	549*	0
CN(C)S(=O)(=O)c1ccc(C(=O)/C=C/c2cccnc2)cc1	2	0	0	644*	0
Cc1ccnc2nc(C(=O)OCCOc3ccccc3)nn12	-4	-1	0	-6	x
COc1ccc(S(=O)(=O)N(C)c2ccc(C(=O)N3CCOCC3)cc2)cc1	-4	4	0	97	x
O=C(N=C1SC2CS(=O)(=O)CC2N1c1ccc(F)c(Cl)c1)C1CC1 (centres undefined)	1	-3	0	518*	0
CCCC#Cc1ccc2c(c1)O[C@@H](CN(C)Cc1ccccc1)[C@@H](C)CN([C@H](C)CO)S2(=O)=O	-8	14	x	x	x
Cc1cc(F)ccc1S(=O)(=O)Nc1ccccc1C(=O)Nc1ncn[nH]1	-5	-7	0	-5	x
Cc1ccc(S(=O)(=O)NCC(=O)OCC(=O)c2ccc(Br)s2)cc1	5	0	0	747*	0
Cn1nnc(NC(=O)CSc2nnnn2-c2ccc(F)cc2)n1	-18	0	0	x	x
Cc1noc(C)c1NC(=O)N(C)C[C@@H]1Oc2c(NS(=O)(=O)c3c(C)noc3C)cccc2C(=O)N([C@@H](C)CO)C[C@@H]1C	x	-1	x	x	x
COc1ccc(-n2nnnc2SCC(=O)Nc2ccc(OC)cc2OC)cc1	-3	-2	0	-11	x
CNC(=O)c1cccc(NC(=O)C(C)c2ccc3cc(OC)ccc3c2)c1 (centres undefined)	11	1	1	79	x
CCSc1nc2ccccc2c(=O)n1C1CCOC(C)(C)C1 (centres undefined)	12	x	0	545*	0
CCS(=O)(=O)Nc1cc(C(=O)O)ccc1C	2	x	0	427	x
Cc1cc(C)c(NC(=O)Cn2c([N+](=O)[O-])cnc2C)c(C)c1	x	x	0	+	0
CN(C)c1ccc(C(=O)N2CCCC(CCC(=O)N3CCN(c4ccccn4)CC3)C2)cc1 (centres undefined)	-1	-3	0	554*	0
CCOC(=O)C1CCN(c2nc(C)cc(C)c2C#N)CC1	x	x	0	-6	x
COC(=O)CN(C(=S)Nc1ccc(F)cc1)C1CC(=O)N(c2ccc(OC)cc2)C1=O (centres undefined)	14	5	0	-3	x
CN1CCCCC1=NCCCn1cnc2c1c(=O)n(C)c(=O)n2C	-35	-2	0	602*	0
O=C(OCC#CCSc1nnc(-c2ccccc2)o1)c1cc2ccccc2o1	2	0	0	582*	0
C[C@H](CO)N1C[C@H](C)[C@@H](CN(C)Cc2ccc3c(c2)OCO3)OCc2cn(nn2)CCCC1=O	-1	-15	x	x	x
Nc1cccc2c1C(=O)N(c1ccccc1)C2=O	-6	-2	0	668*	0
O=c1c2ccccc2cnn1Cc1ccc(Br)cc1F	-17	-3	0	-22	x
CCOc1ccc(Br)cc1CNCCN1CCOCC1	x	x	0	399*	0
COc1cc(/C=N/NC(=O)c2ccc(F)cc2)ccc1OC(=O)c1ccco1	x	x	0	-10	x
